The list is not random: actives were taken first. Their share in the collection is about 4.1%.
UBC13 polyUb: inhibitors of human UBC13 polyubiquitin chain formation | P61088 | TR-FRET | inhibition, % at 20 µM | 330,000 tested, 0.47% active | AID 485273; in the data active means inhibition above about 45%, passing the limit was not always enough
CHOP UPR activ: activators of apoptotic arm of unfolded protein response (CHOP). CHO-CHOP luciferase reporter, UPR activation, luminescence; percent of tunicamycin response over DMSO baseline. activation, % at 10 µM. 330,000 tested, 0.34% active;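 active means at 10 µM dose, activation of 40% or more, normalized to positive control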;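 further: 100% = tunicamycin at 10 µg/mL and 0% = DMSO alone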
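Evaluation: % reporter activation, DMSO baseline versus tunicamycin full activation; System: CHO-CHOP luciferase reporter cell line; Input: 500 cells/well; Incubation: 6 h compound treatment, 37 °C; Measured by: Steady-Glo luciferase luminescence; Dosing: one dose, 10 µM in 0.5% DMSO; Buffer or medium: F12 medium, 10% FBS; Benchmarks: positive tunicamycin 10 µg/mL, negative DMSO alone.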
Apaf1 inhib: blocks human Apaf-1 apoptosome activity; inhibition, % at 20 µM; reconstituted apoptosome caspase-3 activity, DEVD-Rh110 fluorescence; O14727; 330,000 tested, 0.71% active; active means inhibition of at least 40% at 20 µM;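 further: plate controls were DMSO wells for no effect and DEVD-CHO caspase inhibitor wells for full effect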
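System: reconstituted apoptosome with Apaf-1, cytochrome c, caspase-9, procaspase-3, dATP; Signal: Rh110 fluorescence intensity; Schedule: 30 min compound preincubation, 50 min activation, room temperature; Reagent: cytochrome c trigger plus (Z-DEVD)2-Rh110 caspase-3 substrate.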
Mdm2-MdmX inh: disrupts the human Mdm2-MdmX interaction; O15151+Q00987; SaOS-2 split-luciferase Mdm2/MdmX complementation, luminescence; 330,000 tested, 3% active; inhibition, % at 8 µM; AID 485346;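 active means inhibition of at least 50% at 8 µM in the primary screen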
Target sequence (O15151 whole entry, looked up): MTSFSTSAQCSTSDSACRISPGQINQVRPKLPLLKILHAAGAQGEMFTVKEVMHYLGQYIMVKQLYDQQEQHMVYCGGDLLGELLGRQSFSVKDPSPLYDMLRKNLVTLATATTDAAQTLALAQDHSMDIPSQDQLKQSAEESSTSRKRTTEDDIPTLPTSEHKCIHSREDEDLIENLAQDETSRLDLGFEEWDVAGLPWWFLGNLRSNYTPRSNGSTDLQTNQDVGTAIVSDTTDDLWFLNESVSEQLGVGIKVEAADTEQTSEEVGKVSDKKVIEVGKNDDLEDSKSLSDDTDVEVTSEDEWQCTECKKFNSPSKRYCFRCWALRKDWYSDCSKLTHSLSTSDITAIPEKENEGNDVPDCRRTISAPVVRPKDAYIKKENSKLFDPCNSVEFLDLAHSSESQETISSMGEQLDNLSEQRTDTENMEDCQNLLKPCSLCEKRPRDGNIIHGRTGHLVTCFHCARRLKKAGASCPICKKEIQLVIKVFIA
Target sequence (Q00987 whole entry, looked up): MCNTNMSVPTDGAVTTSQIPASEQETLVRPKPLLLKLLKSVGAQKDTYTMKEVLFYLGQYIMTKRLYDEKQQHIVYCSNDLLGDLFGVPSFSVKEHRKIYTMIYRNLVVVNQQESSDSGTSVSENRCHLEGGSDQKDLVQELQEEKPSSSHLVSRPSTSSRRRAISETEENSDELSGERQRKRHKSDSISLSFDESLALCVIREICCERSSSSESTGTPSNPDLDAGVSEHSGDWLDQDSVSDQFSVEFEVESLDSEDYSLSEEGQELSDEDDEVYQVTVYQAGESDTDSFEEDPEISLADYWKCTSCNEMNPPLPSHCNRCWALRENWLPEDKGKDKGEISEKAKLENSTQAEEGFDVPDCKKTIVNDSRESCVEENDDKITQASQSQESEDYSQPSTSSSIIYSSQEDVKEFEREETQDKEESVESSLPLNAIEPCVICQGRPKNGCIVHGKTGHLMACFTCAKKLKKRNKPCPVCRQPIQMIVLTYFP
XBP1 UPR activ: activators of adaptive arm of unfolded protein response (XBP1). CHO-XBP1 luciferase reporter, IRE1-XBP1 UPR activation, luminescence; percent of tunicamycin response, DMSO as zero. activation, % at 20 µM. 330,000 tested, 0.33% active. AID 463104;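 active means versus positive control, 20 µM dose yields 30% or more activation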;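 further: 100% = tunicamycin at 10 µg/mL and 0% = DMSO only wells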
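Material: IRE1-XBP1 luciferase reporter CHO line / Quantity: one thousand reporter cells per well / Buffer or medium: F12 with 10% serum / Compound: 20 µM single concentration, DMSO 1% / Times: 6 h treatment, 37 °C / Detection: Steady-Glo luciferase glow luminescence, 10 min after reagent addition / Benchmarks: tunicamycin high, DMSO low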
Mdm2-MdmX conf: confirmation of human Mdm2/MdmX interaction inhibitors. shares compounds with Mdm2-MdmX inh. Mdm2-MdmX binding, luminescent assay. 10,000 tested, 55% active. inhibition, % at 8 µM. AID 489028; in the data active means inhibition above about 40%
Full FLuc ctr: full-length luciferase inhibition in Mdm2/MdmX counter-screen. SaOS-2 full-length luciferase counterscreen, luminescence. inhibition, % at 8 µM. shares compounds with Mdm2-MdmX inh. 6,200 tested, 77% active;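 active means mean inhibition at 8 µM reaching about 37%, which flags the compound as non-specific, limit read from the data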;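 further: p53-null SaOS-2 cells with luciferase driven by a doxycycline-inducible promoter; compound on cells about two nights before reading with doxycycline added after day one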
Numbers without * were called inactive; x = not tested or not shown.

SMILES	UBC13 polyUb	CHOP UPR activ	Apaf1 inhib	Mdm2-MdmX inh	XBP1 UPR activ	Mdm2-MdmX conf	Full FLuc ctr
O=C(CCCN1C(=O)/C(=C/c2cccs2)SC1=S)Nc1ccccn1	-1.5	2.5	11.7	55.6*	-1.8	59.5*	97.7*
CCOC(=O)c1ccc(NC(=O)CN2C(=O)CSC(C)C2=O)cc1 (configuration not stated)	0.6	-1.7	-6.9	-19.2	-1.6	x	x
N/C(=N\OC(=O)C(c1ccccc1)c1ccccc1)c1ccccn1	-0.8	0.2	3.4	77.3*	-2.6	28.4	x
COCCn1c(=NC(=O)c2ccc(S(=O)(=O)N3CCc4ccccc4C3)cc2)sc2cc(OC)ccc21	39.9	-1.9	1.5	69.4*	-1.2	14.3	x
CC(=O)Nc1ccc(NC(=O)C(C)Sc2nc3ccccc3c(=O)n2CC2CCCO2)cc1 (configuration not stated)	-3.2	2.6	-1.7	17.9	-1.1	x	x
Cc1nc2ccccc2c2oc(C(=O)N3CCN(c4ccc([N+](=O)[O-])cc4)CC3)cc12	5.8	-1.6	11.3	85.7*	-8.0	16.9	x
CCN(CC)S(=O)(=O)c1ccc(N/N=C/c2ccc(O)cc2O)nc1	-28.7	-2.4	13.1	64.8*	3.5	78.5*	49.9*
Cc1nc(-c2cccnc2)sc1C(=O)Nc1ccc(Cl)cc1	-10.1	0.0	15.2	24.9	-2.9	x	x
COc1cccc(/C=N/NC(=O)CSCC(=O)Nc2ccccc2)c1O	-8.6	-0.7	3.1	51.8*	0.0	49.3*	51.4*
Cc1ccc(C)c(OCc2nnc(NC(=O)c3ccc4c(c3)OCO4)s2)c1	10.2	1.6	-16.7	68.5*	-0.7	28.0	x
O=C(NNC1=C(C(=O)C(F)(F)F)CCC1)c1cccc(O)c1	-1.9	0.0	3.2	46.4	-0.4	x	x
NC(=O)c1nsc(C(=O)N(c2ccc3c(c2)OCCO3)C(C(=O)NCC2CCCO2)c2ccc(F)cc2)c1N (configuration not stated)	42.0	0.9	8.4	2.3	-6.9	x	x
Cc1nn(CC(=O)Nc2nnc(CC(=O)N3CCCC3)s2)c(=O)c2ccccc12	-3.7	-0.4	-6.8	2.0	-3.7	x	x
NCCCC[C@@H]1NC(=O)[C@H](CCC(=O)O)NC(=O)c2cc([N+](=O)[O-])cc(I)c2SC[C@@H](C(=O)NCC(N)=O)NC1=O	-15.5	-1.2	12.2	-0.3	-0.7	x	x
CCC(Sc1nc2cc3c(cc2c(=O)n1Cc1ccco1)OCO3)C(=O)Nc1ccccc1OC (configuration not stated)	-2.1	-0.9	16.6	61.1*	1.0	44.4*	80.4*
COc1cccc(OC)c1C(=O)Nc1cc(C)nn1-c1nc2ccccc2[nH]1	-9.5	-0.5	3.7	77.2*	12.6	54.0*	63.3*
CC12CCC(=O)N1C(C(=O)OCC(=O)Nc1ccc(C(F)(F)F)cc1)CS2 (configuration not stated)	1.2	-1.1	1.9	19.6	-1.2	x	x
O=C(CN1CCN(C(=O)C2CC2)CC1)Nc1ccc(Cl)cc1F	4.3	0.8	-2.6	-32.7	-1.9	x	x
Cc1cc2oc(=O)cc(Cn3ncc(Cl)c(Cl)c3=O)c2cc1Cl	-7.4	1.9	17.5	96.3*	-7.9	97.7*	53.5*
O=C(OCC(=O)N1CCCC1=O)c1nc(Cl)c(Cl)c(Cl)c1Cl	1.6	6.5	10.9	77.3*	-6.0	26.1	x
CN(C(=O)CSCC(=O)O)C1CCCCC1	6.1	5.2	-2.3	-10.4	-1.6	x	x
CN(CC(=O)Nc1ccc(Cl)c(C(F)(F)F)c1)C(=O)C1CC(=O)N(CCc2ccccc2)C1 (configuration not stated)	9.4	1.6	24.2	51.4*	-1.4	42.0*	60.9*
CC(C)[C@H](NC(=O)CCCn1nnc2ccccc2c1=O)C(=O)O	-3.3	-0.6	-18.6	34.0	0.0	x	x
CCc1nc(N)nc(N)c1-c1ccc(Cl)cc1	16.3	-2.8	-6.0	51.4*	-4.6	17.1	x
Clc1cncc(Cl)c1N/N=C/c1ccncc1	-6.8	4.6	-7.6	65.0*	-0.1	63.0*	27.6
SMILES	UBC13 polyUb	CHOP UPR activ	Apaf1 inhib	Mdm2-MdmX inh	XBP1 UPR activ	Mdm2-MdmX conf	Full FLuc ctr
O=C(CS(=O)CC(=O)NC12CC3CC(CC(C3)C1)C2)Nc1ccc(F)cc1 (configuration not stated)	-0.3	-2.1	-0.6	22.3	0.8	x	x
COc1ccc(-c2ccc3c(c2)S(=O)(=O)c2cccc(C(=O)N4CCN(c5c(Cl)cncc5Cl)CC4)c2C3=O)cc1OC	-29.8	2.9	21.3	8.7	-0.6	x	x
CNc1nc(-c2ccccc2)nnc1C(F)(F)F	4.6	3.0	-1.3	6.6	2.8	x	x
Cn1ncc2c(Nc3ccc(Br)cc3)nc(Nc3ccc(Br)cc3)nc21	25.1	3.1	20.2	60.2*	13.3	26.3	x
CC(=O)NC1=C(Nc2ccc(N(C)C)cc2)C(=O)c2ccccc2C1=O	-212.5	3.4	23.8	69.9*	-5.2	45.3*	114.8*
CC1(C)Oc2ccc3ccc(=O)oc3c2-c2cn[nH]c21	9.9	-1.1	1.1	59.9*	15.0	19.1	x
CCCCNc1c(-c2ccc(Sc3ccc(OC)cc3)cc2)nc2cc(C)ccn12	29.7	0.5	34.2	79.6*	0.5	10.1	x
COc1cc(/C=N/NC(=S)NC2CC3CC2C2C=CCC32)ccc1O (configuration not stated)	-1.6	4.0	2.3	63.1*	4.7	32.1	x
C#CCOCCOCCOCCNc1nc(N2CCOCC2)nc(N2CCN(C(=O)[C@H](Cc3cc4ccccc4[nH]3)n3cc([C@@H](N)CC(C)C)nn3)CC2)n1	27.5	-0.9	14.6	6.7	-2.1	x	x
O=c1[nH]c(=O)n(Cc2ccccc2)c2c1C(C(F)(F)F)(C(F)(F)F)N=C(c1ccco1)N2	6.5	-0.8	-9.8	-1.1	3.9	x	x
COCCn1c(SCC(=O)NN2C(=O)NC(C)(c3ccccc3)C2=O)nnc1-c1ccncc1 (configuration not stated)	1.0	0.1	-3.6	-5.9	-1.2	x	x
NC1=NC[C@@H](Cc2ccc(O)cc2)N1CCc1cccc2ccccc12	42.6	-1.8	7.7	9.8	2.8	x	x
Cc1nn(C(=O)c2nn(C)cc2[N+](=O)[O-])c(C)c1Br	7.3	0.1	0.3	-14.2	-2.0	x	x
N#Cc1nc(-c2ccc(OCc3ccc(Cl)cc3)cc2)oc1N1CCC(C(N)=O)CC1	2.8	2.7	-82.1	5.4	0.5	x	x
CCC(=O)NC(/C=C/c1ccccc1)c1cc([N+](=O)[O-])c2cccnc2c1O (configuration not stated)	-58.5	-1.5	4.1	63.5*	-0.8	19.3	x
